# Hits are enriched below; roughly 3.4% of the tested compounds scored in any of these assays.
# TMEM16A act: activators or potentiators of mouse TMEM16A chloride channel | Q8BHY3 | HEK293 TMEM16A/YFP-H148Q/I152L, iodide quench fluorescence; stronger effect = lower value | B-score at 10 µM | hit rate 0.3% among 340,000;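 active means fluorescence-ratio B-score plate-corrected deviation score at least 3 library SD below zero, with starting fluorescence score within 5 deviations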;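 further: channel opened by trigger with iodide after compound preincubation; score built on the fluorescence ratio of max minus min over baseline; more negative score means more quench and so TMEM16A activation or potentiation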
# beta cell repl: MIN6 beta-cell proliferation induction | proliferation, % at 10 µM | MIN6 cells proliferation, ATPlite luminescence, 48 h; cells starved in 0.2% serum; 100% = growth in 10% serum | hit rate 0.29% among 330,000;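 active means compounds whose signal lies at least 3.5 SD above the mean of all wells on their plate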
# MC4R barr agon: agonists of human melanocortin 4 receptor (MC4R) beta-arrestin; U2OS MC4R beta-arrestin complementation, luminescence; percent of melanotan II response, DMSO zero; activation, % at 8.9 µM; hit rate 0.98% among 360,000;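 active means activation above a per-plate cutoff, the mean activation of sample wells on that plate plus 3 SD, cut at about 8% in these data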
# TMEM16A inh: mouse TMEM16A channel inhibition, primary screen; HEK293 TMEM16A/YFP iodide influx fluorescence, ionomycin; normalized B-score (activity score, 25-100; higher = stronger inhibition) at 10 µM; hit rate 1.2% among 310,000;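 active means ratio plate-corrected score three or more library SD toward inhibition, starting fluorescence score within five deviations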;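 further: score derived from kinetic fluorescence span divided by baseline fluorescence per well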
# m5-HT2A agonist: mouse HTR2A agonism via beta-arrestin recruitment. CHO-K1 mHTR2A beta-arrestin complementation, luminescence; percent of 30 µM serotonin response. AID 624169. P35363. hit rate 0.66% among 360,000. activation, % at 7.6 µM;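 active means activation above a run cutoff, the mean activation of all tested compounds plus 3 SD, cut at about 14% in these data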
# Target sequence (P35363 whole entry, looked up): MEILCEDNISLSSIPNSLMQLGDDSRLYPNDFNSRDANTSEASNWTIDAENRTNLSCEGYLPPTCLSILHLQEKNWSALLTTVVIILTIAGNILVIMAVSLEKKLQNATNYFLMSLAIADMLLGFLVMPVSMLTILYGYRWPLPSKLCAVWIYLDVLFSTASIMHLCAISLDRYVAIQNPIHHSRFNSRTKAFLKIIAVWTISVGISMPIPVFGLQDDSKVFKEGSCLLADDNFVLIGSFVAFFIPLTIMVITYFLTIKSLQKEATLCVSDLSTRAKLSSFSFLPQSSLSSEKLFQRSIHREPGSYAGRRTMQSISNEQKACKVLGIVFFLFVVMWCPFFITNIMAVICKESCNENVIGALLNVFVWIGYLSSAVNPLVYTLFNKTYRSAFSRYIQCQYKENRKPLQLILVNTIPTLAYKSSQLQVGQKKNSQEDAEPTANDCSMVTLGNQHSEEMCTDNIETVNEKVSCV
# MC4R antagonist: antagonists of human melanocortin 4 receptor (MC4R). hit rate 0.48% among 360,000. MC4R-expressing cells, MTII-stimulated cAMP, LANCE TR-FRET. inhibition, % at 6.5 µM;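 active means inhibition above its plate's cutoff, the mean of tested wells on that plate plus 3 SD, cut at about 29% in these data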
#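 System: U2OS-MC4R stable cell line; Technique: Eu-cAMP/anti-cAMP TR-FRET, emission 671 nm; Repeats: single well per compound; Also added: Melanotan II; Dosing: one concentration, 6.5 µM nominal; Schedule: 30-min compound, 1-h challenge, 1-h detection, room temperature.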
# MC4R barr conf: human MC4R beta-arrestin agonism confirmation | shares compounds with MC4R barr agon | hit rate 31% among 2,400 | U2OS MC4R beta-arrestin recruitment, luminescence; scaled DMSO 0%, Melanotan II 100% | activation, % at 8.9 µM;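 active means mean activation across replicates above the hit cutoff set in the earlier primary screen, cut at about 8% in these data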
# MOR DOR agonist: OPRM1-OPRD1 heterodimer agonism counter-screen | activation, % at 9.2 µM | hit rate 5.8% among 2,400 | U2OS PathHunter beta-arrestin, beta-gal luminescence; percent of deltorphin B response, DMSO zero | shares compounds with MC4R barr agon;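 active means mean activation across replicates exceeds the hit threshold derived in the earlier primary screen, cut at about 18% in these data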
# Hits are given with their value; – = inactive; · = no result shown.
SMILES,TMEM16A act,beta cell repl,MC4R barr agon,TMEM16A inh,m5-HT2A agonist,MC4R antagonist,MC4R barr conf,MOR DOR agonist
O=C(Nc1cc(S(=O)(=O)N2CCCC2)ccc1OCC(F)(F)F)c1ccncc1,·,·,–,·,–,–,·,·
Cc1ccccc1NC(=O)c1sc(Cl)nc1-c1ccccc1,–,–,–,–,–,–,·,·
CCC(C)NC(=S)N(Cc1cc2cc(C)ccc2n2nnnc12)CC(C)(C)NC(C)C (centres undefined),–,–,–,–,–,–,·,·
O=c1cc(-c2ccccc2)oc2ccc3ccccc3c12,·,·,10.0,·,–,–,9.5,–
OCCN(CCO)c1ccc(C(c2ccccc2Cl)c2ccc(N(CCO)CCO)cc2Cl)c(Cl)c1,–,–,14,–,–,–,9.6,–
COc1cccc(-c2ocnc2C(=O)Nc2ccc(N3CCOCC3)cc2N2CCOCC2)c1,–,–,–,–,–,–,·,·
C[C@H](NC(=O)c1ccco1)C(=O)NCc1cccs1,–,–,–,·,–,–,·,·
COc1ccc(/C(C)=N/OCC(=O)N=Nc2c(O)[nH]c3ccccc23)cc1,–,–,14,–,–,–,11,–
O=C(COC(=O)c1ccccc1Nc1ccccc1)NCc1ccccc1,–,–,25,–,–,–,–,–
CCOc1ccc(-n2c(SCC(=O)Nc3ccc(Br)cc3)nc3n[nH]c(C)c3c2=N)cc1,–,–,17,–,–,–,–,–
CCOc1cc(C(=O)Nc2ccc3c(c2)OCO3)ccc1OCCOc1ccccc1Cl,–,–,10,–,–,–,12,–
CC1CCN(CCCNC(=O)c2ccc3c(=O)n(Cc4ccc(Cl)cc4)c(=S)[nH]c3c2)CC1,–,–,13,–,–,–,9.9,–
O=C(Nc1ccc(N2CCCC2)c(Cl)c1)c1ccc([N+](=O)[O-])cc1,–,–,21,–,–,–,–,–
COc1ccc(-c2ccc(SCC(=O)Nc3nccs3)nn2)cc1OC,–,–,11,–,–,–,–,–
COc1cc(/C=C2\CC/C(=C\c3cc(OC)c(OC)c(OC)c3)C2=O)cc(OC)c1OC,–,–,–,–,–,–,·,·
Cc1cc(Cl)ccc1C(=O)C1CCCN(C(=O)c2cnn(C(C)C)c2)C1 (centres undefined),–,–,–,–,–,–,·,·
CCCCC1=C(C(=O)OCC)C(C(=O)OCC)Oc2ccccc21 (centres undefined),–,·,–,·,–,–,·,·
COc1ccc(N/N=C(\C#N)C(N)=O)cc1,–,–,–,–,–,–,·,·
O=C(C1CC(=O)N(c2ccc3c(c2)OCCO3)C1)N1CCN(S(=O)(=O)c2cccc(F)c2)CC1 (centres undefined),–,·,–,·,–,–,·,·
CO[C@@H]1CN(C)C(=O)c2ccc(NC(=O)C3CCCC3)cc2OC[C@@H](C)N(Cc2ccc(F)cc2)C[C@H]1C,·,·,·,·,–,·,·,·
C=C1C2(C(=O)Nc3ccc(SC(F)F)cc3)CCC(C2)C1(C)C (centres undefined),–,–,17,–,–,–,–,–
Cc1ccc(C2=N/C(=C\c3ccc(F)cc3)C(=O)N2)cc1,–,–,22,·,–,–,–,–
O=C(COC(=O)c1ccc2c(c1)OCCO2)NCc1ccc(Cl)cc1,·,·,–,·,–,–,·,·
O=C1C=CN(C2OC(CO)C(O)C2O)C(=O)C1 (centres undefined),·,·,–,·,–,–,·,·
Cc1cn([C@H]2C[C@H](O)[C@@H](CNCc3cccn3-c3nccs3)O2)c(=O)[nH]c1=O,·,·,–,·,–,–,·,·
SMILES,TMEM16A act,beta cell repl,MC4R barr agon,TMEM16A inh,m5-HT2A agonist,MC4R antagonist,MC4R barr conf,MOR DOR agonist
COc1ccc(C(=O)NNC2=C(C(=O)C(F)(F)F)CCC2)cc1,–,–,–,–,–,–,·,·
Cc1ccc(NC(=O)CSCC(=O)N(C)Cc2c(F)cccc2Cl)cc1,·,·,–,·,–,–,·,·
Cc1ccc2c(COC(=O)c3ccccc3Br)cc(=O)oc2c1,–,–,9.7,–,–,–,–,–
Cc1cccc(NC(=O)Cn2c(=O)oc3cc(S(=O)(=O)N4CCCC4)ccc32)n1,–,–,–,–,–,–,·,·
COc1ccc(-c2cc(NC(C)=O)c3ncc(-c4ccc(F)cc4)n3c2)cc1OC,·,·,21.9,·,–,–,26.1,–
C=CCN(c1ccc(F)cc1)S(=O)(=O)c1cc(C(=O)NC2CC2)ccc1Cl,·,·,–,·,–,–,·,·
COc1cccc(NC(=O)CN(C)C(=O)c2ccccc2-c2nc3ccccc3s2)c1,–,–,–,–,–,–,·,·
Cc1cccc2c1nc(-c1ccccc1)n1nnnc21,–,–,13,–,–,–,–,–
C=CCNC(=O)/C(C#N)=C/c1cn(-c2ccccc2)nc1-c1cccs1,–,–,33,–,–,–,9.1,–
Cc1[nH]c2ccc(-c3nnc(SCC(=O)c4ccccc4F)o3)cc2c1C,–,–,10,–,–,–,–,–
Cc1ccsc1/C=N/Nc1nc2ccccc2s1,–,–,9.9,–,–,–,–,–
COc1ccc(CN2CCC[C@]3(N[C@H](c4ccc(OC)cc4)[C@@H]4C(=O)N(Cc5ccccc5)C(=O)[C@@H]43)C2=O)cc1,·,·,–,·,–,–,·,·
CC1(C)CC(=O)C(=Cc2cn(-c3ccccc3)nc2-c2ccccc2)C(=O)C1,–,–,–,–,–,–,·,·
CCOC(=O)C1=CCC(c2ccccc2)N(S(=O)(=O)c2ccc(C)cc2)[C@H]1CC (some centres undefined),·,·,·,·,–,·,·,·
CCOc1cc(/C=N/NC(=O)CSc2nnc(C)s2)ccc1OCc1ccccc1Cl,–,–,11,–,–,–,–,–
Cc1ccc(NC(=O)c2cc(NC(=O)c3ccco3)ccc2N2CCCCC2)cc1,–,–,18,–,–,–,–,–
COc1ccc(NS(=O)(=O)c2ccc(C)c(NC(=O)NC3CCCCC3)c2)cc1,–,–,–,–,–,–,·,·
O=C(CCCN1C(=O)/C(=C\c2cccs2)SC1=S)Nc1ccc(O)cc1,–,–,10,–,–,–,16,–
O=C(O)c1cccc(Sc2cc(Cl)ccc2C(=O)O)c1,–,–,–,·,–,–,·,·
O=C(Nc1cc(S(=O)(=O)N2CCCCCC2)ccc1OCC(F)(F)F)c1cnccn1,–,–,10,·,–,–,–,–
CC(=O)Nc1cc(-c2cccnc2)cn2c(-c3cccc(C(F)(F)F)c3)cnc12,·,·,28,·,–,–,29,–
O=C(O)C(=Cc1ccccc1[N+](=O)[O-])c1ccc2c(c1)OCO2,·,·,–,·,–,–,·,·
O=C(N/N=C/c1ccccc1)c1ccc(OCc2ccccc2)cc1,–,–,12,–,–,–,–,–
COc1cccc(Nc2nc(C(N)Cc3ccc(Cl)cc3)cs2)n1 (centres undefined),·,·,15,·,–,–,8.4,–
C/C(=N/Nc1ccc(C(=O)c2c(C)cc3ccccn23)cc1[N+](=O)[O-])c1ccc(O)cc1,–,·,–,·,–,–,·,·

# Screening data deposited in PubChem by several laboratories.
